# Compounds with a hit are over-represented: about 9.6% of the library has one in this group of screens.
# L major viab = Leishmania major promastigote growth inhibition, primary screen | Leishmania major promastigotes, resazurin fluorescence viability | inhibition, % at 10 µM | actives 9% (n = 200,000); in the data active = inhibition above about 50%;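 note: promastigotes grown with compound for 44 hours at 28 °C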
# BaF3 parental = parental Ba/F3 cell viability inhibition, counter-screen for JAK2V617F inhibitor project, murine pro-B, CellTiter-Glo luminescence; CellTiter-Glo ATP luminescence; inhibition, % at 5.6 µM; actives 1.1% (n = 220,000);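 active = inhibition above a per-campaign cutoff, the mean inhibition of all tested compounds plus 3 SD, cut at about 27% in these data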;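 note: 0% = DMSO wells and 100% = JAK Inhibitor I control wells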
# APP 5UTR inh = inhibitors of APP translation via 5'UTR reporter, primary screen, APP 5'UTR luciferase, SH-SY5Y cells | actives 0.82% (n = 190,000) | SH-SY5Y APP 5'UTR-luciferase reporter, luminescence | AID 1285, 2008 | inhibition, % at 2 µM;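 active = inhibition above a set limit, derived from the sample mean plus 3 SD, cut at about 45% in these data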
# Ba/F3 V617F tox = reduced viability of JAK2V617F-dependent Ba/F3 cells, primary screen, JAK2V617F inhibitor project, cell-based, Ba/F3 EpoR-JAK2V617F, luminescence. ATP luminescence. inhibition, % at 5.6 µM. actives 1.1% (n = 220,000). AID 1446, 2008;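 active = inhibition above the campaign mean plus 3 SD over all tested compounds, cut at about 24% in these data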;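 note: cytokine-independent growth of Ba/F3 cells driven by EpoR plus mutant JAK2; 0% = DMSO-treated cells and 100% = JAK inhibitor I control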
# b-catenin transl = modulators of beta-catenin nuclear translocation, primary screen, imaging, HeLa cells, immunofluorescence, high-content. actives 0.3% (n = 190,000). AID 1665, 2009. nuclear translocation activity, % at 5 µM;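 active = nuclear translocation activity above 50% at 5 µM, with a well cell count of 50 or more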;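 note: per-cell ratio of nuclear to cytoplasmic median beta-catenin stain intensity; plate controls were DMSO negative control for no effect and GSK-3 inhibitor IX positive control for full effect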
#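 Test system: human HeLa cells, endogenous beta-catenin. Times: 24 h compound exposure, 37°C. Measured by: beta-catenin immunofluorescence imaging with DAPI.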
# MT stabilize HCS = microtubule stabilizers in HeLa cells, primary screen, imaging, high-content imaging. actives 0.83% (n = 200,000). AID 2205, 2009. % tubulin-high responders, % at 10 µM. HeLa tubulin immunostaining HCS, 24 h; share of cells brighter than vehicle mean+2SD;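 active = plate Z-score above 3 for both tubulin-high and condensed-nucleus cell shares, with cell loss under 80%, at 10 µM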;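 note: anti alpha tubulin signal scored within the nucleus-defined area of each cell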
# Numbers without * were called inactive; · = not tested or not shown.
SMILES,L major viab,BaF3 parental,APP 5UTR inh,Ba/F3 V617F tox,b-catenin transl,MT stabilize HCS
COCCOC(=O)c1[nH]c2c(c1C)C(=O)CC(c1cc(OC)ccc1OC)C2 (stereo not drawn),-6.8,-0.6,-12.4,-6.0,1.4,4.2
CCOC(=O)c1oc2ccc(CNCCO)c(Cl)c2c1C,96.7*,2.2,-38.9,-3.0,-8.1,4.5
CCOC(=O)C(C)Sc1nc2c(cnn2-c2ccc(C)cc2)c(=O)[nH]1 (stereo not drawn),0.4,1.1,-12.1,-4.3,0.6,42.8*
Cc1cc(C)c2nc(Cl)c(Cl)nc2c1,·,-1.2,·,-3.6,-1.6,·
CCOC(=O)c1[nH]ncc1CN1CCCC(C(=O)c2cccc(OC(C)C)c2)C1 (stereo not drawn),3.5,0.2,13.4,2.2,1.6,2.3
Cc1cc(Nc2ccc([N+](=O)[O-])cc2)nc2ccccc12,-4.6,0.9,-6.0,7.2,-0.3,3.8
COc1ccc(CCn2c(C)c(C(C)=O)c(C(C)=O)c2C)cc1OC,-2.7,-2.4,44.1,-2.1,-1.7,3.5
CCCCN(C)C(=O)C1CCN(Cc2ccc(OCc3ccccc3)cc2)CC1,61.3*,6.0,16.4,-0.5,0.4,2.7
Cc1onc(-c2ccc(Cl)cc2Cl)c1-c1csc(COc2ccccc2)n1,·,-4.5,·,-1.2,9.2,·
CC(=O)N(CCCN(C)C)CCC(C)CCC=C(C)C (stereo not drawn),100.3*,6.5,-22.6,4.8,-3.7,3.9
Cc1nc2ccc(NC(=O)c3cccs3)cc2c(=O)n1Cc1ccc(Cl)cc1,15.9,3.3,18.7,4.3,1.7,4.7
O=c1c2ccccc2ncn1CCCOc1ccccc1[N+](=O)[O-],0.2,-0.6,-90.6,-0.6,-1.6,1.6
O=C(CSc1nc2ccsc2c(=O)n1Cc1ccccc1)NCC1CCCO1 (stereo not drawn),11.5,1.7,-5.4,1.0,-0.4,1.7
COCCn1c(SCC(=O)Nc2ccc(Cl)cn2)nc2ccccc21,1.6,4.5,18.9,-1.4,·,5.3
COc1ccc(C(=O)/C=C/c2ccc(N(C)C)cc2)c(OC)c1,·,2.2,·,-1.4,1.3,·
CC(C)c1ccc(-c2nc(N3CCCCC3)[nH]c(=O)c2C#N)cc1,31.7,0.3,-7.6,-0.1,-1.2,1.1
Cc1c(C(C)(C)C)c(C=S)n2ccccc12,62.7*,3.0,69.8*,-2.2,-3.9,1.6
CCc1nc(Nc2ccc(N3CCN(C(C)=O)CC3)cc2)c2oc3ccccc3c2n1,8.7,6.4,·,1.0,0.5,0.9
COc1ccc(/C=N\N=C2/SC(CC(=O)O)C(=O)N2c2ccc(O)cc2)cc1OC (stereo not drawn),56.0*,3.8,-4.8,-1.8,0.6,1.6
CCOc1ccc(-n2c(SCc3cc(=O)oc4cc(C)ccc34)nnc2-c2cccnc2)cc1,18.6,2.8,8.6,0.8,-1.6,3.7
O=C(NNc1nc(-c2ccc(Cl)cc2)cs1)c1ccco1,58.0*,6.8,2.3,1.7,-2.8,3.6
CC1CCCC(NC(=O)CN(C)S(=O)(=O)c2cnc[nH]2)C1C (stereo not drawn),2.6,-2.8,-7.1,-0.3,-1.4,4.0
CCCCn1c(SCC(=O)Nc2cc(C(F)(F)F)cc(C(F)(F)F)c2)nnc1C(CC)N(C)C (stereo not drawn),16.6,3.2,-4.4,2.4,1.6,1.4
Cc1cc(Br)ccc1SCC(=O)OCC(=O)N1CCN(C(=O)c2ccco2)CC1,-6.3,4.1,7.8,-0.5,-1.6,6.3
Cn1c(SC(C(=O)Nc2ccc(F)cc2)c2ccccc2)nc2ccccc21 (stereo not drawn),8.4,5.4,-3.6,0.1,1.4,4.7
SMILES,L major viab,BaF3 parental,APP 5UTR inh,Ba/F3 V617F tox,b-catenin transl,MT stabilize HCS
O=C(c1ccc([N+](=O)[O-])cc1)N1CCN(Cc2ccccc2)CC1,13.1,8.4,5.0,-1.8,4.5,1.7
O=C(NCc1ccncc1)C(=O)NCC(c1ccccc1)c1ccccc1,57.5*,2.5,4.1,-3.7,·,2.8
c1ccc(-c2nc(NCCCN3CCOCC3)c3ccccc3n2)cc1,62.2*,5.2,5.2,1.1,·,2.4
O=C(Nc1ncc(Cc2cccc(C(F)(F)F)c2)s1)c1ccc(-c2cccc([N+](=O)[O-])c2)o1,91.2*,4.0,-13.8,2.5,-1.9,5.8
CCOC(=O)c1cccc(-n2c(C)cc(C=O)c2C)c1,-0.3,4.4,3.9,-4.2,-9.9,3.1
COc1ccc(-n2c(-c3ccc(Br)cc3)c[n+]3c2CCCCC3)cc1,100.0*,64.1*,-0.1,75.6*,-1.1,1.3
COC(=O)c1ccccc1-c1ccc(C(c2c(C)[nH][nH]c2=O)c2c(C)[nH][nH]c2=O)o1,100.2*,-0.7,-16.9,-4.2,1.2,3.9
O=C(N/N=C/c1cc([N+](=O)[O-])ccc1Cl)c1cc(-c2ccccc2)nc2ccccc12,·,0.1,·,-1.8,-0.4,·
C/C(=N\Nc1ccc(Cl)c(Cl)c1)c1ccc(-n2ccnc2)cc1,57.6*,4.6,-14.0,3.0,·,2.9
c1cncc(-c2nc(NCc3ccco3)c3ccccc3n2)c1,76.8*,2.5,3.8,-3.1,-3.3,4.1
CC(C)NC(=O)c1ccccc1NC(=O)Cc1ccc(Br)cc1,0.8,6.5,-30.8,2.5,-4.5,3.0
Cc1ccc(CNc2ccc3c(c2)ncn3C)cc1,60.2*,3.2,-106.7,-2.3,·,3.6
N#CC1=C(SCC(=O)c2ccc(Br)cc2)NC2=C(C(=O)CCC2)C1c1ccco1 (stereo not drawn),40.1,2.2,67.1*,1.2,46.7,31.7*
COc1ccc(NC(=S)N2CCNC(=O)C2CC(=O)Nc2cccc(Cl)c2C)cc1 (stereo not drawn),51.6*,7.9,-5.1,4.7,-1.0,2.1
COc1ccc(-c2nn(C)c(=O)[nH]2)cc1,·,-9.5,·,1.7,0.5,·
Cn1cc(C(=O)N2CCc3ccccc32)cn1,42.0,5.3,-38.5,0.2,-4.4,2.5
O=C(CCN1CCN(C/C=C/c2ccccc2)CC1)Nc1ccc(Cl)cc1,75.8*,7.2,9.8,3.1,-3.1,4.2
CCOc1ccc(NC(=O)CC2C(=O)N(c3ccc(OC)cc3)C(=S)N2Cc2ccccn2)cc1 (stereo not drawn),79.9*,-5.7,-9.0,-2.4,·,6.4
COc1ccc(N(CCCN2C(=O)c3cccc4cccc(c34)C2=O)C(=O)c2cccnc2)cc1,50.7*,9.6,-31.2,1.4,-2.0,2.2
COc1ccc(/C=C/C(=O)NC(=S)NNC(=O)Cc2cccs2)cc1,98.2*,3.0,-26.8,-0.7,·,3.6
CCn1c(SCc2nc(-c3cccs3)no2)nnc1-c1c[nH]c2ccccc12,72.2*,1.8,-13.7,0.1,0.1,2.6
Cc1cc(/C=c2/sc3nc4ccccc4n3c2=O)c(C)n1-c1ccccn1,-2.5,0.4,59.8*,-1.1,0.9,1.4

# Bioassay records deposited in PubChem by several laboratories.
